Consider 33 compounds from ChEMBL document CHEMBL1127542, “Inhibitors of acyl-CoA:cholesterol O-acyl transferase (ACAT) as hypocholesterolemic agents. 8. Incorporation of amide or amine functionalities into a series of disubstituted ureas and carbamates. Effects on ACAT inhibition in vitro and efficacy in vivo” (J Med Chem, 1994).

A word on the IC50: it is the midpoint of a concentration-inhibition curve. A higher IC50 goes with a need for much substance.

Test [1] deals with Rattus norvegicus. Put plainly: Percent change in total cholesterol in cholic acid (0.5%)-cholesterol (1.5%)-peanut oil (5.5%)-fed rats (50 mg/kg was administered as the standard dose); No change. The class given is functional, organism-based. The gist of the method:
(§1)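 Acute screen: rats given a single gavage dose, 50 mg/kg standard unless noted, suspended in carboxymethylcellulose plus Tween-20 in water, then a single high-fat, high-cholesterol meal (0.5% cholic acid, 1.5% cholesterol, 5.5% peanut oil). Overnight rise in plasma total cholesterol measured as % change versus control. Stomachs checked for food. ANOVA with Fisher's multiple range test, p<0.05.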

Test [2] addresses Sterol O-acyltransferase 1 (Oryctolagus cuniculus). Briefly: In vitro inhibition of rabbit intestinal acyl coenzyme A:cholesterol acyltransferase using [1-14C]oleolyl-CoA.
Test [3] deals with Rattus norvegicus. Put plainly: The compound at a dose of 50 mg/kg is evaluated for percent change in High Density Lipoprotein (HDl) level in chronic cholesterol fed rat screen; No change. Also on record: dose 50 mg/kg. The class given is functional, organism-based. The essentials:
(§2)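 Chronic model: rats fed the high-fat, high-cholesterol diet for 14 days. In the second week, 50 mg/kg given daily by gavage in carboxymethylcellulose/Tween-20 aqueous vehicle. Plasma HDL and non-HDL cholesterol expressed as % change versus control. Body-weight gain monitored. ANOVA with Fisher's multiple range test, p<0.05.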

The species entered for test [4] is Rattus norvegicus. Briefly: Percent change in total cholesterol in cholic acid (0.5%)-cholesterol (1.5%)-peanut oil (5.5%)-fed rats. In kind it is functional. The gist of the method:
as §1

The subject of test [5] is Rattus norvegicus. Briefly: The compound at a dose of 50 mg/kg is evaluated for percent change in NON-High Density Lipoprotein level in chronic cholesterol fed rat screen. In kind it is functional. The gist of the method:
as §2

Test [6] has as its system Rattus norvegicus. Put plainly: The compound at a dose of 50 mg/kg is evaluated for percent change in High Density Lipoprotein (HDl) level in chronic cholesterol fed rat screen. The class given is functional. The gist of the method: as §2
Test [7] relates to Rattus norvegicus. Briefly: The compound at a dose of 50 mg/kg is evaluated for percent change in Non-High Density Lipoprotein level in chronic cholesterol fed rat screen. In kind it is functional. The gist of the method:
as §2

In test [8] the target is T1, Sterol O-acyltransferase 1 (Rattus norvegicus, UniProt O70536).
T1 sequence (O70536 whole entry): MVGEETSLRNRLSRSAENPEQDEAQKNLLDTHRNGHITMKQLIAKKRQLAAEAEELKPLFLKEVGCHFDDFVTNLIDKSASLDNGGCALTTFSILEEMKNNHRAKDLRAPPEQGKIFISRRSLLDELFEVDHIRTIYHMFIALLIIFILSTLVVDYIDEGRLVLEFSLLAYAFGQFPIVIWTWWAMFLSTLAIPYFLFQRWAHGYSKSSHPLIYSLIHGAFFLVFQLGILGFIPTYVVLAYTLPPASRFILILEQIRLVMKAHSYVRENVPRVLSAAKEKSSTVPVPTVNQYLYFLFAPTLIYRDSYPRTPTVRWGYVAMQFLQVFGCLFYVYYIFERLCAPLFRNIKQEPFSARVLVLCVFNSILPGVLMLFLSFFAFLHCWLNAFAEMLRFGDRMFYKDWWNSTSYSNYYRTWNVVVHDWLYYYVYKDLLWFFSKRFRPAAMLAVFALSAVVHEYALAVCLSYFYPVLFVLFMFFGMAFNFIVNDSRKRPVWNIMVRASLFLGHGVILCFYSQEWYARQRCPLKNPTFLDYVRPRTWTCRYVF
Put plainly: In vitro inhibition of rat intestinal acyl coenzyme A:cholesterol acyltransferase using [1-14C]oleolyl-CoA.

In test [9] the test system is Rattus norvegicus. Put plainly: The compound at a dose of 50 mg/kg is evaluated for percent change in High Density Lipoprotein (HDL) level in chronic cholesterol fed rat screen. The class given is functional. The gist of the method: as §2

Calls of active or inactive are those of the source. The calls are words filed in the database; no cut-off is given here.

Consider `CCCCCCC(=O)NCC(CNC(=O)Nc1c(C(C)C)cccc1C(C)C)c1ccccc1` (stereo not given), for which the Change result in the test with Rattus norvegicus [1] was “inactive”. Also, the half-maximal inhibitory concentration (IC50) in test [2] was determined as 650 nM.

On to `CC(C)c1cccc(C(C)C)c1NC(=O)NCC(CNC(=O)c1ccccc1)c1ccccc1` (stereo not given), for which, in the test on Rattus norvegicus [1], the Change result was “inactive”. This compound gave a concentration for half-maximal inhibition (IC50) in [2] of 1900 nM.

Consider `CC(C)c1cccc(C(C)C)c1NC(=O)NCC(NC(=O)c1c(Cl)cccc1Cl)c1ccccc1` (stereo not given), for which, in the test on Rattus norvegicus [1], the Change entry is “inactive”. The compound further returned an IC50 in [2] of 1200 nM.

With `COC(=O)CCCCC(=O)NC(CNC(=O)Nc1c(C(C)C)cccc1C(C)C)c1ccccc1` (stereo not given), in the test with Rattus norvegicus [1], the Change result is “inactive”. In test [2], the IC50 came to 2600 nM.

In test [2], `CCCCCCCCCCCCNCC(CNC(=O)Nc1c(C(C)C)cccc1C(C)C)c1ccccc1` (racemic) gave a 50% inhibitory concentration (IC50) of 110 nM. In addition, the Change entry with Rattus norvegicus [3] was “inactive”. The Change in the test filed under Rattus norvegicus [4] is -54%.

With `CC(=O)NC(CNC(=O)Nc1c(C(C)C)cccc1C(C)C)c1ccccc1` (stereo not given), the Change entry with Rattus norvegicus [1] is “inactive”. In test [2], this compound registered a 50% inhibitory concentration (IC50) of 2500 nM.

For the compound `CCCCCCCCCCCCCCCCNC(CNC(=O)Nc1c(C(C)C)cccc1C(C)C)c1ccccc1` (racemic), the Change result in the test on Rattus norvegicus [1] was “inactive”. Further, in [2], the IC50 was determined as 120 nM.

Regarding `CC(C)c1cccc(C(C)C)c1NC(=O)NCC(NC(=O)CCCCCN)c1ccccc1` (stereo not given), the Change entry with Rattus norvegicus [1] was “inactive”. For the same compound, the IC50 in test [2] is above 5000 nM.

For the compound `CC(C)c1cccc(C(C)C)c1NC(=O)NCC(NCc1ccccc1O)c1ccccc1` (single isomer, unassigned; (-)), the Change is on record as 3% in the test with Rattus norvegicus [5], 40% in the test on Rattus norvegicus [6] and -50% in the test filed under Rattus norvegicus [4]. 120 nM corresponded to half-maximal inhibition in test [2] (IC50).

For `CCCCCCC(=O)NC(CNC(=O)Nc1c(C(C)C)cccc1C(C)C)c1ccccc1` (stereo not given), the Change entry with Rattus norvegicus [1] was “inactive”. Half-maximal inhibition in [2] (IC50) required 150 nM.

Turning to `CCCCCCCCCCCCNC(CNC(=O)Nc1c(C(C)C)cccc1C(C)C)c1ccccc1` (racemic), the IC50 in test [2] was 45 nM. Further, the Change was 29% with Rattus norvegicus [6], -45% in the test listed under Rattus norvegicus [4] and 27% in the test on Rattus norvegicus [7].

Take `CC(C)c1cccc(C(C)C)c1NC(=O)NCC1(c2ccccc2)CCCC1`: the IC50 in test [2] amounted to 17 nM. The Change with Rattus norvegicus [6] was -12%; in the test listed under Rattus norvegicus [4], -38%; with Rattus norvegicus [7], -7%.

The compound `CC(C)c1cccc(C(C)C)c1NC(=O)NCC(NCc1ccc(CN(C)C)cc1)c1ccccc1` (single isomer, unassigned; (-)) came in with an IC50 in test [8] of 170 nM. Further, in the test listed under Rattus norvegicus [4], the Change is -57%.

Turning to `CCCCCCCCCCCCCCCC(=O)NC(CNC(=O)Nc1c(C(C)C)cccc1C(C)C)c1ccccc1` (stereo not given), the Change result in the test with Rattus norvegicus [1] is “inactive”. In [2], half-maximal inhibition (IC50) required 81 nM.

Take `CCOC(=O)N1CCN(CCCCCC(=O)NC(CNC(=O)Nc2c(C(C)C)cccc2C(C)C)c2ccccc2)CC1` (stereo not given): in the test with Rattus norvegicus [1], the Change result is “inactive”. The same compound showed an IC50 in test [2] of 2800 nM.

In the case of `CC(C)=CCCC(C)CC(=O)NC(CNC(=O)Nc1c(C(C)C)cccc1C(C)C)c1ccccc1` (stereo not given), the Change entry in the test on Rattus norvegicus [1] was “inactive”. Moreover, the half-inhibitory concentration (IC50) in test [2] turned out to be 400 nM.

On to `CC(C)c1cccc(C(C)C)c1NC(=O)NCC1(c2ccc(N(C)C)cc2)CCCC1` [NEVANIMIBE], for which the Change with Rattus norvegicus [9] was 200%; in the test on Rattus norvegicus [7], -62%.

As to `CC(C)c1cccc(C(C)C)c1NC(=O)NCC(NC(=O)c1ccccc1)c1ccccc1` (stereo not given), in the test on Rattus norvegicus [1], the Change entry was “inactive”. In test [2], this compound had an IC50 of 530 nM.

In turn, `CC(C)c1cccc(C(C)C)c1NC(=O)NCC(NC(=O)CCCCCBr)c1ccccc1` (stereo not given) had a concentration for half-maximal inhibition (IC50) in [2] of 380 nM. For the same compound, the Change in the test listed under Rattus norvegicus [4] is -36%.

`COc1ccc(CNC(CNC(=O)Nc2c(C(C)C)cccc2C(C)C)c2ccccc2)cc1` (stereo in doubt; 9m(+)) came in with a half-maximal inhibitory concentration (IC50) in test [2] of 70 nM. For the same compound, the Change in the test listed under Rattus norvegicus [4] is -36%.

`CCCCC(=O)NCC(CNC(=O)Nc1c(C(C)C)cccc1C(C)C)c1ccccc1` (stereo not given) displayed an IC50 in test [2] of 610 nM. For the same compound, the Change in the test filed under Rattus norvegicus [4] is reported as -6%.

In turn, `CC(C)c1cccc(C(C)C)c1NC(=O)NCC(NCc1ccco1)c1ccccc1` (single isomer, unassigned; (+)) registered an IC50 in [2] of 99 nM. Also, the Change in the test filed under Rattus norvegicus [4] was -23%.

`CCCCC(=O)NC(CNC(=O)Nc1c(C(C)C)cccc1C(C)C)c1ccccc1` (stereo not given) came in with an IC50 in [2] of 430 nM. Also, the Change in the test filed under Rattus norvegicus [4] is -8%.

On to `CC(C)c1cccc(C(C)C)c1NC(=O)NCC(Cc1ccccc1)NCc1ccccc1O` (stereo not given), for which the half-maximal inhibitory concentration (IC50) in test [2] was 410 nM. Besides, the Change in the test filed under Rattus norvegicus [4] is recorded as -37%.

For the compound `CCCCCCCCCCCC(=O)NCC(CNC(=O)Nc1c(C(C)C)cccc1C(C)C)c1ccccc1` (stereo not given), the Change result in the test on Rattus norvegicus [1] is “inactive”. Half-maximal inhibition in test [2] (IC50) was put at 79 nM.

On to `CC(C)c1cccc(C(C)C)c1NC(=O)NCC(NC(=O)c1cccc[n+]1[O-])c1ccccc1` (stereo not given), for which, in test [2], inhibition was half-maximal at 130 nM (IC50). For the same compound, the Change in the test with Rattus norvegicus [6] is 70%; in the test listed under Rattus norvegicus [4] it was -44%; with Rattus norvegicus [7] it was -31%.

`CCCCCCCCCCNC(CNC(=O)Nc1c(C(C)C)cccc1C(C)C)c1ccccc1` (racemic): the IC50 in [2] stood at 83 nM. Also, in the test listed under Rattus norvegicus [4], the Change is -38%.

Consider `COCCCCCC(=O)NC(CNC(=O)Nc1c(C(C)C)cccc1C(C)C)c1ccccc1` (stereo not given), for which the Change result in the test on Rattus norvegicus [1] is “inactive”. The same compound came in with an IC50 in test [2] of 380 nM.

In the case of `CC(C)c1cccc(C(C)C)c1NC(=O)NCC(NC(=O)CCCCCN(C)C)c1ccccc1` (stereo not given), the Change result in the test with Rattus norvegicus [1] is “inactive”. This compound registered an IC50 in test [2] of 4200 nM.

In test [2], `CC(C)c1cccc(C(C)C)c1NC(=O)NCC(NCc1ccccc1C(F)(F)F)c1ccccc1` (single isomer, unassigned; (-)) yielded an IC50 of 45 nM. Also, the Change in the test listed under Rattus norvegicus [4] is reported as -42%.

Consider `CC(C)c1cccc(C(C)C)c1NC(=O)NCC(CNCc1ccccc1)c1ccccc1` (stereo not given), for which, in test [2], the concentration for half-maximal inhibition (IC50) is 160 nM. Moreover, the Change in the test listed under Rattus norvegicus [4] is listed as -46%.

For `CCCCCCCNC(CNC(=O)Nc1c(C(C)C)cccc1C(C)C)c1ccccc1` (racemic), the half-maximal inhibitory concentration (IC50) in test [2] came to 110 nM. Besides, the Change in the test listed under Rattus norvegicus [4] was -25%.

`COc1ccc(C(=O)NC(C)(CNC(=O)Nc2c(C(C)C)cccc2C(C)C)c2ccccn2)cc1` (racemic) came in with a half-inhibitory concentration (IC50) in test [2] of 610 nM. Further, the Change in the test listed under Rattus norvegicus [4] was -23%.
